Test results taken from ChEMBL document CHEMBL1141315, “Structures and radical-scavenging activities of phenolic constituents from the bark of Picea jezoensis var. jezoensis” (J Nat Prod, 2007).

Tests used:
[1] = tested on: Radical scavenging activity; experiment: Antioxidant activity assessed as DPPH radical scavenging activity; format: functional
In short: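 Test sample in EtOH mixed with 0.1 M HOAc–NaOAc buffer (pH 5.5) and DPPH in EtOH (800 µM stock). Reacted 30 min at room temperature in microplate wells; absorbance read at 517 nm. Value reported as SC50 (50% scavenging concentration).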

[2] = Antioxidant activity assessed as superoxide anion radical scavenging activity; format: functional
In short: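 Superoxide generated by xanthine–xanthine oxidase in 0.05 M Na2CO3 (pH 10.2) with xanthine, EDTA, BSA and nitroblue tetrazolium (stocks 3 mM, 3 mM, 1.5 mg/mL, 0.75 mM); reaction started with xanthine oxidase (0.1 mg/mL stock). Incubated 20 min at 25 °C, stopped with CuCl2, absorbance at 560 nm; IC50 reported.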

SMILES | SC50 [1] [µM] | IC50 [2] [nM]
O=C1C=C2O[C@H](c3ccc(O)c(O)c3)[C@@H](O)[C@@H]3c4c(O)cc(O)cc4[C@H](C23)[C@H](c2ccc(O)c(O)c2)C1 (stereo partly specified) | 3.83 | –
O=C1c2c(O)cc(O)cc2O[C@H](c2ccc(O)c(O)c2)[C@H]1O [(+)-TAXIFOLIN] | 10.4 | 1410
Oc1cc(O)c2c(c1)O[C@H](c1ccc(O)c(O)c1)[C@@H](O)C2 [CIANIDANOL] | 11.4 | 2310
O=C(O)/C=C/c1ccc(O)cc1 [COUMARIC ACID] | 117 | 104000
COc1cc([C@@H]2Oc3c(OC)cc(CCCO)cc3[C@H]2CO)ccc1O [DIHYDRODEHYDRODICONIFERYL ALCOHOL] | 69.1 | 344000
O=C(O)c1cc(O)c(O)c(O)c1 [GALLIC ACID] | 8.08 | 530
COc1cc([C@H]2c3cc(O)c(OC)cc3C[C@@H](CO)[C@@H]2CO)ccc1O [ISOLARICIRESINOL] | 13.7 | 70700
Oc1cc(O)cc([C@@H]2c3c(cc(O)c4c3O[C@H](c3ccc(O)c(O)c3)[C@@H](O)C4)O[C@H]2c2ccc(O)c(O)c2)c1 [JEZONOCINOL A] | 9.92 | 2030
Oc1cc(O)cc([C@H]2c3c(cc(O)c4c3O[C@H](c3ccc(O)c(O)c3)[C@@H](O)C4)O[C@@H]2c2ccc(O)c(O)c2)c1 [JEZONOCINOL B] | 11.8 | 1800
O=Cc1ccc(O)c(O)c1 [PROTOCATECHUALDEHYDE] | 12.2 | 25300
O=C(O)c1ccc(O)c(O)c1 [PROTOCATECHUIC ACID] | 17.3 | 3310
